In article PMC4653337 (Pharmacognosy Magazine, 2015):
Converted amounts (≈) assume the structure as drawn. “And” between values parts separate entries of the source, which are not always exact repeats. Equal entries are not always repeated. Structures can show the parent of a compound that is named as a salt. Where two headings read alike, the source gives them in different places.

Legend:
[1] = system: A549 human lung cancer cell line; assay: Sulforhodamine B; assay type: cell-based; conditions: read-out: Growth inhibition, IC50
Summary of the method: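 SRB growth assay. A549 cells were grown in RPMI 1640 with 10% FBS, 2% penicillin/streptomycin and 1% amphotericin B, then seeded at 8,000 per well overnight. Cells were exposed 24, 48 or 72 h to graded test compound (0.5% DMSO final; reference drug alongside). Cells were fixed in cold 40% TCA for 1 h at 4°C and stained with 0.4% SRB for 30 min. Dye was solubilised in 10 mM Tris pH 10.5 and read at 492 nm. IC50 came from % inhibition dose-response curves.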

[2] = system: MRC-5 human lung fibroblast; assay: Sulforhodamine B; assay type: cell-based; conditions: for IC50: Homo sapiens, read-out: Growth inhibition, IC50
Summary of the method: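 SRB growth assay. MRC-5 fetal lung fibroblasts were grown in MEM with 10% FBS and 1% penicillin/streptomycin at 37°C, 5% CO2, then seeded at 8,000 per well overnight. Cells were exposed 24, 48 or 72 h to graded test compound (0.5% DMSO final). Cells were fixed in cold 40% TCA at 4°C, stained with 0.4% SRB, solubilised in 10 mM Tris pH 10.5 and read at 492 nm. IC50 came from % inhibition versus concentration curves.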

A549 cells [3] = conditions: A549, 48 h treatment; ref 10 (Lee et al.); cited from earlier work
mice = conditions: cited from earlier work
[4] = system: DNA topoisomerase I (Top 1); conditions: cited from earlier work
[5] = system: MDA-MB-435 breast cancer cells; conditions: MDA-MB-435, 5–50 µM for 24 h; cited from earlier work
caspase-9 in A549 cells = assay: Caspase-9 activity; assay type: cell-based, human; conditions: A549, 12, 24, 48 h; highest RLU at 14 μM at 24 h and 48 h
caspase-3 in A549 cells = assay: Caspase-3 activity; assay type: cell-based, human; conditions: A549, 12, 24, 48 h
A549 cells [6] = assay: Phase contrast microscopy; assay type: cell-based, human; conditions: A549, 14, 28, 42 μM, 72 h
[7] = system: HCT-116 human colon cancer cells; conditions: cited from earlier work
A549 cells [8] = assay: DNA fragmentation by TUNEL assay; assay type: cell-based, human; conditions: 72 h, negative control 4.27 ± 0.13%
A549 cells [9] = assay: Cell cycle analysis; assay type: cell-based, human; conditions: 72 h; for percentage of cells at S phase: 0 μM 8.94 ± 0.23%
Summary of the method: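 After 72 h of test compound, adherent and floating A549 cells were pooled and fixed in 70% ethanol overnight. Cells were stained 30 min at room temperature with 50 μg/ml PI, 50 μg/ml RNase, 0.1% Triton X-100 and 1 mg/ml sodium citrate (final). DNA content was read by flow cytometry and modelled into sub-G1, G1, S and G2/M fractions. Runs were done at least twice in triplicate; one-way ANOVA/Tukey versus control.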

A549 cells [10] = assay: Mitochondrial membrane potential assay; assay type: cell-based, human; conditions: A549, 14, 28, 42 μM, 72 h, dose-dependent
Summary of the method: (§1)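 A549 cells in RPMI 1640 with 10% FBS, 37°C, 5% CO2. Test compound in DMSO, 0.5% DMSO final. Annexin: 2.4 × 10^5 cells/well adhered overnight, 72 h exposure, 1 × 10^5 cells stained with FITC-annexin V and PI, 10,000 events per replicate. JC-1: 72 h, 15 min dye, red aggregate (FL2-A) vs green monomer (FL1-A). Mean ± SEM; at least two runs in triplicate.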

[11] = Mitochondrial membrane potential assay; assay type: cell-based, human; conditions: human, A549 cells, Population of viable cells (P5 region, high Δψm), A549, 42 μM, untreated 91.42 ± 0.36%
Summary of the method: as §1

breast cancer xenografts = breast cancer xenografts in nude mice; ref 24 (Monteiro et al.); cited from earlier work
A549 cells [12] = assay: Annexin V-FITC/PI staining, flow cytometry; assay type: cell-based, human; conditions: 72 h; for percentage of early apoptotic cells (Annexin V-FITC+ PI-): negative control 1.42 ± 0.47%; for population of late apoptotic or secondary necrotic cells (Annexin V-FITC+ PI+): negative control 1.80 ± 0.30%
Summary of the method: as §1

caspase-8 in A549 cells = assay: Caspase-8 activity; assay type: cell-based, human; conditions: A549, 12, 24, 48 h; highest RLU at 14 μM at 24 h and 48 h
[13] = system: benign prostatic hyperplasia (BPH-1) epithelial cell line; conditions: BPH-1, 10 µM and 20 µM for 48 h; cited from earlier work

COc1cccc2c1C(=O)c1c(O)c3c(c(O)c1C2=O)C[C@@](O)(C(=O)CO)C[C@@H]3O[C@H]1C[C@H](N)[C@H](O)[C@H](C)O1 [Doxorubicin, Doxorubicin hydrochloride, reference compound]
IC50 ([1]; A549, 24 h): 2.85 ± 0.2 µM
IC50 ([1]; A549, 48 h): 0.22 ± 0.03 µM
IC50 ([1]; A549, 72 h): 0.02 ± 0.02 µM
IC50 ([2]; MRC5, 24 h): 5.71 ± 0.55 µM
IC50 ([2]; MRC5, 48 h): 2.01 ± 0.04 µM
IC50 ([2]; MRC5, 72 h): 1.09 ± 0.1 µM
IC50 (cytotoxic effects on A549) (A549 cells [3]): 0.5 µg/mL

COc1cc(O)c(CC=C(C)C)c(O)c1C(=O)/C=C/c1ccc(O)cc1 [Xanthohumol, 2', 4, 4'-trihydroxy-3'-prenyl-6'-methoxychalcone]
Organ function and homeostasis (mice; feeding, ref 6 (Dorn et al.)): did not impair organ function and homeostasis
Hematological and biochemical blood analyses versus control group (mice; oral administration, ref 25 (Vanhoecke et al.)): no difference in hematological and biochemical blood analyses
Effect on DNA topoisomerase I (Top 1) activity [4]: inhibition of DNA topoisomerase I (Top 1) activity
Cell cycle effect [5]: S phase arrest
Caspase-9 activity (RLU) (caspase-9 in A549 cells): significantly increased
Caspase-3 activity (RFU) (caspase-3 in A549 cells): RFU values increased as concentration and treatment time increased
Morphological changes (A549 cells [6]): atrophy, size shrinkage, decrease in cell number, and detachment of cells
Caspase activation [7]: Activation of all caspase-3, -8, and -9
percentage of cells with DNA fragmentation (A549 cells [8]; A549, 28 μM): 34.7 ± 0.30%
percentage of cells with DNA fragmentation (A549 cells [8]; A549, 42 μM): 39.2 ± 0.15%
percentage of cells at S phase (A549 cells [9]; A549, 14 μM): 12.34 ± 1.09%
percentage of cells at S phase (A549 cells [9]; A549, 28 μM): 16.43 ± 1.52%
percentage of cells at S phase (A549 cells [9]; A549, 42 μM): 46.95 ± 2.03%
Effect on sub G1 population (A549 cells [9]; A549, increasing concentration): increased the percentage of cells arrested at sub G1 peak
Effect on mitochondrial membrane potential (Δψm) (A549 cells [10]): significantly reduced
viability at 72 h, 42 µM [11]: 2.88 ± 0.62%
In vivo antitumor effects on isolated tumors (breast cancer xenografts): decrease in tumor-surrounding inflammatory cells and a large central necrosis
IC50 ([1]; A549, 24 h): 74.1 ± 1.98 µM
IC50 ([1]; A549, 48 h): 25.5 ± 0.3 µM
IC50 ([1]; A549, 72 h): 13.5 ± 0.82 µM
percentage of early apoptotic cells (Annexin V-FITC+ PI-) (A549 cells [12]; A549, 14 μM): 2.72 ± 0.59%
population of late apoptotic or secondary necrotic cells (Annexin V-FITC+ PI+) (A549 cells [12]; A549, 14 μM): 4.90 ± 0.85%
percentage of early apoptotic cells (Annexin V-FITC+ PI-) (A549 cells [12]; A549, 28 μM): 26.08 ± 1.50%
population of late apoptotic or secondary necrotic cells (Annexin V-FITC+ PI+) (A549 cells [12]; A549, 28 μM): 17.05 ± 3.12%
percentage of early apoptotic cells (Annexin V-FITC+ PI-) (A549 cells [12]; A549, 42 μM): 34.42 ± 4.41%
population of late apoptotic or secondary necrotic cells (Annexin V-FITC+ PI+) (A549 cells [12]; A549, 42 μM): 33.27 ± 3.55%
Caspase-8 activity (RLU) (caspase-8 in A549 cells): significantly increased
Cell cycle effect [13]: S phase arrest
IC50 ([2]; MRC5, 24 h): > 282 µM and > 100 µg/mL
IC50 ([2]; MRC5, 48 h): 149 ± 4.96 µM
IC50 ([2]; MRC5, 72 h): 94.4 ± 1.77 µM
Toxicity to normal cells (MRC-5) versus cancer cells (A549) ([2]; comparison of IC50 values on MRC-5 and A549, SRB assay): less toxic to normal cells compared to cancer cells
IC50 (cytotoxic effects on A549) (A549 cells [3]): 4.3 µg/mL (≈ 12.1 µM)
